ChEMBL document CHEMBL1138555, “N-acylated and N,N'-diacylated imidazolidine-2-thione derivatives and N,N'-diacylated tetrahydropyrimidine-2(1H)-thione analogues: synthesis and antiproliferative activity” (Eur J Med Chem, 2009)

Assays:
Format in all cases: functional
[1] = system: COLO 205; experiment: Growth inhibition of human COLO205 cells after 48 hrs by sulforhodamine B assay; conditions: COLO 205, 48 h
Procedure, shortened: (§1)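 NCI screen panel. Five 10-fold concentrations from 10^-4 to 10^-8 M. Exposure for the last 48 h of a 72 h incubation. Growth estimated by sulforhodamine B protein assay. GI50 is the concentration giving 50% growth inhibition. Where that level was not reached or was exceeded, the value is given as above or below the highest or lowest concentration tested.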

[2] = system: SW-620; experiment: Growth inhibition of human SW620 cells after 48 hrs by sulforhodamine B assay; conditions: SW-620, 48 h
Procedure, shortened: (§2)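 NCI in vitro panel screen. Compounds tested at five 10-fold dilutions, 10^-4 to 10^-8 M. Cells in 96-well plates were exposed for the last 48 h of a 72 h incubation. Viability/growth was read by sulforhodamine B protein assay. GI50 is the concentration giving 50% growth inhibition. Values beyond the tested range are reported as greater or less than the maximum or minimum concentration.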

[3] = system: A549; experiment: Growth inhibition of human A549 cells after 48 hrs by sulforhodamine B assay; conditions: A549, 48 h; procedure, shortened: as §1
[4] = system: SNB-19; experiment: Growth inhibition of human SNB19 cells after 48 hrs by sulforhodamine B assay; conditions: SNB-19, 48 h; procedure, shortened: as §2
[5] = system: SK-MEL-2; experiment: Growth inhibition of human SK-MEL-2 cells after 48 hrs by sulforhodamine B assay; conditions: SK-MEL-2, 48 h; procedure, shortened: as §1
[6] = system: CCRF-CEM; experiment: Growth inhibition of human CCRF-CEM cells after 48 hrs by sulforhodamine B assay; procedure, shortened: as §1
[7] = system: OVCAR-5; experiment: Growth inhibition of human OVCAR5 cells after 48 hrs by sulforhodamine B assay; conditions: OVCAR-5, 48 h; procedure, shortened: as §1
[8] = system: T47D; experiment: Growth inhibition of human T47D cells after 48 hrs by sulforhodamine B assay; procedure, shortened: as §2
[9] = system: NCI/ADR-RES; experiment: Growth inhibition of human NCI/ADR-RES cells after 48 hrs by sulforhodamine B assay; procedure, shortened: as §1
[10] = system: NCI-H23; experiment: Growth inhibition of human NCI-H23 cells after 48 hrs by sulforhodamine B assay; conditions: NCI-H23, 48 h; procedure, shortened: as §1
[11] = system: OVCAR-4; experiment: Growth inhibition of human OVCAR4 cells after 48 hrs by sulforhodamine B assay; conditions: OVCAR-4, 48 h; procedure, shortened: as §1
[12] = system: HCT-15; experiment: Growth inhibition of human HCT15 cells after 48 hrs by sulforhodamine B assay; conditions: HCT-15, 48 h; procedure, shortened: as §1
[13] = system: SF-539; experiment: Growth inhibition of human SF539 cells after 48 hrs by sulforhodamine B assay; conditions: SF-539, 48 h; procedure, shortened: as §1
[14] = system: SF-295; experiment: Growth inhibition of human SF295 cells after 48 hrs by sulforhodamine B assay; conditions: SF-295, 48 h; procedure, shortened: as §1
[15] = Growth inhibition of human […] cells after 48 hrs by sulforhodamine B assay; procedure, shortened: as §1
[16] = system: HCC 2998; experiment: Growth inhibition of human HCC2998 cells after 48 hrs by sulforhodamine B assay; conditions: HCC 2998, 48 h; procedure, shortened: as §1
[17] = system: K562; experiment: Growth inhibition of human K562 cells after 48 hrs by sulforhodamine B assay; conditions: K562, 48 h; procedure, shortened: as §1
[18] = system: HT-29; experiment: Growth inhibition of human HT-29 cells after 48 hrs by sulforhodamine B assay; conditions: HT-29, 48 h; procedure, shortened: as §1
[19] = system: RXF 393; experiment: Growth inhibition of human RXF393 cells after 48 hrs by sulforhodamine B assay; conditions: RXF 393, 48 h; procedure, shortened: as §1
[20] = system: SR; experiment: Growth inhibition of human SR cells after 48 hrs by sulforhodamine B assay; procedure, shortened: as §2
[21] = system: UO-31; experiment: Growth inhibition of human UO31 cells after 48 hrs by sulforhodamine B assay; conditions: UO-31, 48 h; procedure, shortened: as §2
[22] = system: SK-MEL-5; experiment: Growth inhibition of human SK-MEL-5 cells after 48 hrs by sulforhodamine B assay; conditions: SK-MEL-5, 48 h; procedure, shortened: as §1

Row | Compound | GI50 [1] | GI50 [2] | GI50 [3] | GI50 [4] | GI50 [5] | GI50 [6] | GI50 [7] | GI50 [8] | GI50 [9] | GI50 [10] | GI50 [11] | GI50 [12] | GI50 [13] | GI50 [14] | GI50 [15] | GI50 [16] | GI50 [17] | GI50 [18] | GI50 [19] | GI50 [21] | also measured
1 | O=C(c1ccc(Cl)cc1Cl)N1CCN(C(=O)c2ccc(Cl)cc2Cl)C1=S | 21 µM | 28.2 µM | 20.1 µM | 24.9 µM | 18.4 µM | 19.5 µM | 21.6 µM | 19.5 µM | 24.8 µM | 19.8 µM | 25.8 µM | 22.1 µM | 27.2 µM | 22.9 µM | 12.9 µM | 22 µM | 31.4 µM | 20.4 µM | 18.5 µM | – | –
2 | O=CN1CCN(C(=O)c2ccco2)C1=S | 8.7 µM | 5.5 µM | 12.5 µM | 24.6 µM | 16.5 µM | 3.6 µM | 18 µM | 4 µM | 24.5 µM | 16.7 µM | 18.6 µM | 5.6 µM | 2.5 µM | 21.4 µM | 1.8 µM | 13.4 µM | 2.6 µM | 7.5 µM | 3.3 µM | 4.5 µM | GI50 [20]: 2.1 µM; GI50 [22]: 12.7 µM
3 | O=C(c1cc(Cl)cc(Cl)c1)N1CCN(C(=O)c2cc(Cl)cc(Cl)c2)C1=S | 18.3 µM | 11.1 µM | 18.4 µM | 19 µM | 16.1 µM | 3.3 µM | 22.9 µM | 6.5 µM | 31.7 µM | 14.8 µM | 18 µM | 13.5 µM | 12.8 µM | 19.5 µM | 1.5 µM | 16.7 µM | 4.8 µM | 22.2 µM | 12.7 µM | 2.3 µM | GI50 [20]: 3.3 µM; GI50 [22]: 16.1 µM
4 | COc1cc(C(=O)N2CCN(C(=O)c3cc(OC)c(OC)c(OC)c3)C2=S)cc(OC)c1OC | 19.4 µM | 20.3 µM | 19.9 µM | 18.5 µM | 16.3 µM | 12.2 µM | 23.2 µM | 13.1 µM | 26.8 µM | 18.7 µM | 16.9 µM | 20.2 µM | 14.5 µM | 19 µM | 3.7 µM | 19 µM | 24.9 µM | 22.7 µM | 14.3 µM | 0.2 µM | –
5 | O=C(c1ccco1)N1CCN(C(=O)c2ccco2)C1=S | 9.4 µM | 5.5 µM | 9.8 µM | 25.4 µM | 14.2 µM | 1.2 µM | 17.8 µM | 4.9 µM | 15.6 µM | 19.5 µM | 15.6 µM | 4.1 µM | 3 µM | 16.9 µM | 2 µM | 12.4 µM | 1 µM | 5 µM | 3.6 µM | 3.7 µM | GI50 [20]: 1.8 µM; GI50 [22]: 10.1 µM
6 | O=C(c1ccc(Cl)c(Cl)c1)N1CCN(C(=O)c2ccc(Cl)c(Cl)c2)C1=S | 17.7 µM | 21.3 µM | 27.8 µM | 21.4 µM | 18.4 µM | 4.5 µM | 24.3 µM | 17.5 µM | 34.4 µM | 22 µM | 16.8 µM | 19.6 µM | 15.1 µM | 18.5 µM | 1.8 µM | 19.9 µM | 16.5 µM | 24.2 µM | 17.8 µM | – | –
7 | O=C(c1cccs1)N1CCN(C(=O)c2cccs2)C1=S | 7.7 µM | 4.8 µM | 4 µM | 14.4 µM | 12.6 µM | 2.1 µM | 17.1 µM | 4.6 µM | 19.1 µM | 10.6 µM | 18.8 µM | 5.3 µM | 1.8 µM | 16.7 µM | 1.2 µM | 8 µM | 3.5 µM | 11.9 µM | 2.9 µM | 2.3 µM | GI50 [20]: 3.4 µM; GI50 [22]: 4.6 µM
8 | COc1cc(C(=O)N2CCN(C=O)C2=S)cc(OC)c1OC | 20.2 µM | 26.8 µM | 33.2 µM | 28.5 µM | 19.9 µM | 18.3 µM | 48.5 µM | 20.7 µM | 36.1 µM | 25.9 µM | 24.1 µM | 25.6 µM | 21.3 µM | 29.3 µM | 7.3 µM | 19.8 µM | 30.8 µM | 26.7 µM | 16.1 µM | 0.07 µM | –
